These results are taken from paper PMC11127568 (ACS infectious diseases, 2024).

Experiment [1] has as its system B. duncani. The experiment in a line: microbe, parasite or virus in culture. The class given is cell-based, Babesia duncani (WA1). The following applies: read-out: IC50 B. duncani.
The test system of experiment [2] is B. duncani. Kind of experiment: In vitro drug-drug interaction with atovaquone by isobologram analysis. The class given is cell-based, Babesia duncani. The following applies: combination with atovaquone; for Mode of Interaction: isobologram analysis. In outline:
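B. duncani WA1 grown in A+ human RBCs, DMEM/F12, 5% hematocrit. […] SYBR Green I lysis read-out (ex 497/em 520 nm). FIC50 = IC50 in combination/IC50 alone, summed; ΣFIC50 <0.8 synergy, 0.8–<1.4 additive, ≥1.4 antagonism. ≥2 independent experiments, triplicates.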

In experiment [3] the test system is B. duncani. The experiment in a line: In vivo efficacy in B. duncani lethal infection model in C3H/HeJ mice. The following applies: for Survival after monotherapy: lethal B. duncani infection, 10 mg/kg oral daily DPI 3 to 7. The arrangement: species or system mouse (C3H/HeJ). In outline: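 Female C3H/HeJ mice (6 weeks, 5 per group) were infected intravenously with 1×10³ B. duncani WA1-infected RBCs. Oral gavage was given daily on DPI 3–7 with 100 μl PEG 400 vehicle or test compound at 10 mg/kg. Parasitemia came from Giemsa-stained thin blood smears, with at least 3000 RBCs counted, followed to DPI 84. Survival by Kaplan-Meier.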

Experiment [4] relates to human cell lines (HeLa, HepG2, HEK, and HCT116). The experiment in a line: Drug cytotoxicity evaluation. The class given is cell-based. The following applies: 48 h, read-out: IC50 Human cell lines.
The subject of another experiment is B. microti. The experiment in a line: In vivo efficacy in B. microti chronic infection model in CB.17/SCID mice. The arrangement: species or system mouse (CB.17/SCID). To be noted: SCID mice, 10 mg/kg oral.
Where [5] appears, read: B. duncani, 10 mg/kg oral DPI 3 to 7.

Like-named read-outs stand apart in the source and are kept apart here.

By IC50 is commonly meant the midpoint of a concentration-inhibition curve. For `COc1cc2[nH]c(C)c(-c3ccc(-c4ccc(OC(F)(F)F)cc4)cc3)c(=O)c2cc1F` [ELQ-650], the IC50 in the experiment with B. duncani [1] worked out at 22 ± 4.9 nM. The “Mode of Interaction” value in the experiment with B. duncani [2] is recorded as “additive (0.8 ≤ ΣFIC50 < 1.4 = additive)”.

In the case of `CCOC(=O)OCOc1c(-c2ccc(-c3ccc(OC(F)(F)F)cc3)cc2)c(C)nc2cc(OC)c(Cl)cc12` [ELQ-598], in the experiment on B. duncani [1], the IC50 was 37 ± 2.2 nM. The “Parasites on Giemsa-stained thin-blood smears on monitoring until DPI 84” value in the experiment with B. duncani [3] (setting [5]) was “no parasites could be detected”. Moreover, the Survival after monotherapy result with B. duncani [3] is on record as “survival of these mice for the duration of study”. Moreover, the “Mode of Interaction” value in the experiment on B. duncani [2] was “additive (0.8 ≤ ΣFIC50 < 1.4 = additive)”.

For `O=C1C(O)=C([C@H]2CC[C@H](c3ccc(Cl)cc3)CC2)C(=O)c2ccccc21` [Atovaquone, reference compound], the 50% inhibitory concentration (IC50) stood at 72 ± 6 nM with B. duncani [1] (Babesia duncani, Erythrocyte, in Homo sapiens, 62 h) and 5000 nM in experiment [4].

`CCOC(=O)OCOc1c(-c2ccc(-c3ccc(OC(F)(F)F)cc3)cc2)c(C)nc2cc(OC)c(F)cc12` [ELQ-672]: the IC50 in the experiment with B. duncani [1] turned out to be 57 ± 18 nM. In the experiment with B. duncani [3] (setting [5]), the Day parasites emerged worked out at 16 DPI and the “Parasitemia at DPI 19” value was 8%. For the same molecule, the Survival after monotherapy result in the experiment on B. duncani [3] is listed as “animals ultimately succumbing to infection”. In addition, the Day parasites emerged with B. microti (vehicle DPI 17) is listed as 21 DPI. In addition, the “Day peak parasitemia reached” value in the experiment on B. microti (vehicle DPI 21) was found to be 31 DPI. Also, the “Mean FIC value (Σ FIC50)” value in the experiment with B. duncani [2] (B. duncani in human red blood cells, fixed ratio method) was 0.5. The “Mode of Interaction” value with B. duncani [2] was “synergistic”.

On to `COc1cc2[nH]c(C)c(-c3ccc(-c4ccc(OC(F)(F)F)cc4)cc3)c(=O)c2cc1Cl` [ELQ-596], for which the IC50 in the experiment on B. duncani [1] is 32 ± 4.9 nM. In addition, the “Mode of Interaction” value in the experiment with B. duncani [2] is given as “additive (0.8 ≤ ΣFIC50 < 1.4 = additive)”.
